Measured values reported in the EternaBench riboswitch data.

Test system: MS2 coat protein
Experiment: apparent Kd, MS2 coat protein; higher = weaker binding; RNA-MaP array; FMN 200 µM where present
Method in brief: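 Stalled E. coli RNA polymerase transcribed each design on Illumina sequencing-chip clusters. The clusters were titrated with SNAP-549-labelled MS2 coat protein, starting at 0.7 or 1.5 nM and doubling up to 3 µM, first without ligand and then with constant ligand, in 100 mM Tris-HCl pH 7.5, 80 mM KCl, 4 mM MgCl2, BSA, DTT, yeast tRNA and Tween-20. Green signal was normalised to red-channel RNA signal and to the control-cluster median Fmax. The apparent Kd is the median of filtered binding-curve fits made for each cluster.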

[1] = designed as: ON switch for flavin mononucleotide, no ligand
[2] = ligand present: flavin mononucleotide, designed as: ON switch for flavin mononucleotide
[3] = designed as: OFF switch for flavin mononucleotide, no ligand
[4] = ligand present: flavin mononucleotide, designed as: OFF switch for flavin mononucleotide

Sequence | apparent Kd [1] [nM] | apparent Kd [2] [nM] | apparent Kd [3] [nM] | apparent Kd [4] [nM]
ACAUACUCUCGAGGAUAUCGUAUGGAAAAGAAACGAGAAGGCGAAUGUUAAUUUCUAAUACAUGACAUGAGGAUCACCCAUGUA | 30.4 | 27.3 | – | –
ACAUCUCGAGCCGACGGGAGAGUACAUGAGGAUCACCCAUGUGAGGAUAUCCCUGAGAAGACGGCGGAGAAGGCACUGGGUAGG | – | – | 6.33 | 10.4
CUGUAUGAUGUAGGAUAUACAAUAAUAUUGUUAGUAGAAGGACAUGAGGAUCACCCAUGUAAAUUAAUUUUAAUUAUUUUUGCG | – | – | 47.2 | 36.6
UUGGACGUCGUAGGAUAUGUAGCAUAUUCCUACAUGAGGAUCACCCAUGUUGACAUGGAAGAAGGACAGAAGGACGAUGUCCAU | 5.61 | 5.36 | – | –
ACUCGCGGAGAGAAGGGAUUUGUACAUGAGGAUCACCCAUGUCGCACGGUCAGGAUAUCUUCGUCAGGUACAACAUACGUCCCG | 16.8 | 6.99 | – | –
GACACUAUGUUUGUCAGAUAGAGAGAGGAUAUGGCUCAUGAGACAUGAGGAUCACCCAUGUAUAAUCAGAAGGCUCGAGUAGGA | 12.5 | 9.56 | – | –
UUAUGUCGCGUAGGAUAUCACUAGAGUUGUAAUUUAAUUGUAAUUUCGAUGUGAGAAGGACGUACACAUGAGGAUCACCCAUGU | – | – | 19.5 | 16.3
CCGAUAAUAGGACAGGAUAUGACUGUCGUCACAUGAGGAUCACCCAUGUCCCGGCAAUGCCACCGUUAGAAGGGUCCUAUCUCGA | 14.9 | 14.6 | – | –
AUAGCAACAUGAGGAUCACCCAUGUAGGAUAUCGCUAUUGUAAUCAUGAAACAUGAUUACAAUAGCGAGAAGGACAUAUGCUAU | – | – | 6.51 | 9.75
CAGGACAGGAAACGGAGCGGCCAACAUGAGGAUCACCCAUGUAAGGAUAUGCCUACUAAAAGUAGGCAGAAGGUACAGAAGGCA | – | – | 29.9 | 73.1
CAUGGCACGUAGGAUAUCUCGCAGCCCGGCUGCAGAGAAGGACGUACAUGAGGAUCACCCAUGUAUGAUCCAAA | – | – | 24.5 | 49.2
GCCGAUUAAGUGAGGAUAUACCUAUGGAUACAUAGGUAGAAGGCACAUGAGGAUCACCCAUGUUCCUUAACGGC | – | – | 11.2 | 30
UUACCUCAUGAGAAGGCGAUCAUGAAACAUGAUCGAGGAUAUCAUGUAAACAUGAGGAUCACCCAUGUAUGGGUAUUAUGGUAG | 198 | 56.8 | – | –
AGUCGGAGCAGAGGAUAUAUACAUGAGGAUCACCCAUGUAAAGAUCAAAGCAGGAAACUGCAAGUAUAGAAGGCUGCUCCGACA | – | – | 108 | 231
GGUUGGCGAGGAUAUACAUGAGGAUCACCCAUGUGGUCCUGAGAUAGAAUAGACCUUUGUAGAAGGCGCGGGUC | – | – | 172 | 136
AAGCGAGGGACAGGAUAUGCGGCGAAACUCGCCGCAGAAGGGUCGACAUGAGGAUCACCCAUGUCCUUACGCUCCACGUAGUGG | 107 | 455 | – | –
CUGAGCUGAGGAUAUACAUGAGGAUCACCCAUGUGGGCCUGCGAGGUUACUUGCACAUGUAGAAGGCAGUUCGG | – | – | 136 | 17.2
AAAGACUAAGGAUAUACAUGAGGAUCACCCAUGUCUACCCACAUGCUGGUAUCAACCUGUAGAAGGUAGUUCAA | – | – | 27.8 | 85.9
UUAGGAUCAGGAUAUGAUGUUUUAAACAUGAGGAUCACCCAUGUAGAUCCUGAAUCAACAUCAGAAGGGAUAAUUU | – | – | 56.6 | 184
AAAAAGCUAGGAUAUACAUGAAAAAAAAAAAAGUAAAAAAAACAUGAGGAUCACCCAUGUAGAAGGAGCAAAAA | – | – | 44 | 39.5
AAGUCGCGGUCAGGAUAUCAGAAACAAAUUGACUGAGAAGGGAUGGCACAUGAGGAUCACCCAUGUCGUCGUCGCAGUGGGUGA | – | – | 116 | 155
CUUUUGUGAGGAUAUUAUUAGUAAAUAAAUAAAAUUACUACUGAGAAGGCACAUGAGGAUCACCCAUGUUCCUC | – | – | 24.3 | 108
GUAGCAACAUGAGGAUCACCCAUGUAGGAUAUCGCUAUUGUAAUCAUGAAACAUGAUUACAAUAGCGAGAAGGACAUAAGCUAC | – | – | 6.67 | 8.84
GGAUAGGACAGAGGAUAUACGUGCUAGAGAUACUAGCAAAAUUUCCUCACAUGAGGAUCACCCAUGUAGAAGGCAGUCCUAUCG | – | – | 4.95 | 7.33

Sequence | apparent Kd [1] [nM] | apparent Kd [2] [nM] | apparent Kd [3] [nM] | apparent Kd [4] [nM]
CACUGCAAUGUAGGAUAUCGACUGGAAUACAGUCGAGAAGGACAUGAGGAUCACCCAUGUAAUCCUAAUAAUAAAUAAGCAGUG | – | – | 12.4 | 18.4
CGAUAGGACAGAGGAUAUACACAUGAGGAUCACCCAUGUAAUUACAAUUCUUAAGAUUCUAACAUGUAGAAGGCUGUCCUAUCG | – | – | 40.2 | 19.3
CGCUCUAUAUAUUUGGCAAGAAUCAGAAGGCGUUACAUGAGGAUCACCCAUGUUUUGAAUAGUAACGAGGAUAUGAUAUGAGCG | – | – | 21.6 | 25
GUGUGAUUAAGAGGAUAUAUACAACAUGAGGAUCACCCAUGUACCCGUGUAGUAGAAGGUUUGUUUUUAUAUAAUAUUAUAAUU | 29.9 | 24.8 | – | –
UAUGGUAAAGUCAGGAUAUACGUGCAGUUUUCUGGGUAGAAGGGACAUGAGGAUCACCCAUGUAUGGUAGUGUU | – | – | 118 | 142
CGUAGGAUGCAGAAGGCAUGAACAUGAGGAUCACCCAUGUGAAAACACAUGAGGAUAUGCAUCCUACGAAAAGUGCGAAAGCAC | 5.89 | 4.69 | – | –
UCUGUCCUUGUCAGGAUAUCGAUGGUAAGACCAUGCGAGAAGGGACAUGAGGAUCACCCAUGUUCGACCUGGGU | – | – | 176 | 222
AGAAACUACGAGAAGGACAUAAAAGGUGCCGCAAACAUGAGGAUCACCCAUGUAGGAUAUCGUAGUUUCAGGAUCGUGAGAUCA | – | – | 28.4 | 262
ACAUGAGGAUCACCCAUGUACAGGGUUUAGUUUCAUUGUUUGAAGGAUAUACUUAGUUAGUUGUUGUAGAAGGUCAUAUUUUAU | – | – | 203 | 265
UCCUUGGUACAGAAGGACCGAGCUCAGUAGCAGGUAGGAUAUGUACAUGAGGAUCACCCAUGUCAGCGGUAAUUACCAGUUUUC | – | – | 57.5 | 24.2
AUGAGGGAAGUAGGAUAUGAUCAAGACAUGAGGAUCACCCAUGUAAUGAGGGUGUGUGUCUUUGUUCAGAAGGACUUGUAUCAA | – | – | 60.4 | 60.4
UAGUGCGUUAGAGGAUAUUCUAAAUAAAAUAAUAAGACAUGAGGAUCACCCAUGUAUGUACAUGGGAAGAAGGCUGAUGUGCUA | 573 | 42.9 | – | –
GCGAUUAAGUAGAAGGUACGUUAUAAGACAAUGUAAGGAUAUACUGACAUGAGGAUCACCCAUGUAAAAUUAGUUUACUGUCGC | 7.34 | 6.44 | – | –
GGUGCACGCACAGGAUAUCCGGCGGAGCUCGUCGGAGAAGGGUGACAUGAGGAUCACCCAUGUACGUGCAACUUAGUUUAAGAG | 20 | 19 | – | –
GCACUGGCAGGAUAUACAUGAGGAUCACCCAUGUGACCCUUGAUGUACUCGCGUACACGUAGAAGGGCCUGUGC | – | – | 120 | 571
AGAAGUUUGUAGAAGGACGACUAAUUUGUAUUCGUAGGAUAUACUAUUUACAUGAGGAUCACCCAUGUUUAAAUGGAACAAUGU | – | – | 7 | 10.2
GUGCUUGUCGAAGGAUAUGGUUACAUGAGGAUCACCCAUGUUAUGCUUGGUUACUUGUUUAGUUUCCAGAAGGUCGAUUAGUUG | – | – | 53.4 | 163
GUUAGUUAAGGAUAUACAGGGAGCUGCGGCGUCUCGCCGCAACAUGAGGAUCACCCAUGUAGAAGGUAGCCGUU | – | – | 76.4 | 121
GCGAGUAAAGCAGGAUAUCUAUUGUCUCUGUAACAUGAGGAUCACCCAUGUAGAGAAGGGCUUAGUCAUACAAUUCGAACUCGC | – | – | 7.86 | 7.32
UUGACGGCAGGAUAUACAUGAGGAUCACCCAUGUAAAUUUUUCGUUUAACUUGAAUGUGUAGAAGGGCCAAAUU | – | – | 19 | 20
GGAGCACACAUUCACAUGAGGAUCACCCAUGUCAAAAGACAUGAGGAUAUGGAUCCGAAAAGGAUCCAGAAGGCAUGGUGCUCC | 483 | 25.5 | – | –
AAAAGACAUGAGGAUCACCCAUGUUAGGAUAUCGUGCAGAAAAAAAAAAAAAACUGCACGAGAAGGAACAAGGA | – | – | 73.5 | 88.5
AGUUAAUAUCGAGGAUAUCUCAUGGAUACAUGAGGAUCACCCAUGUUAAUGGGAGAAGGCGAUAUUAACAGCAUGUUACAUGCA | 28 | 7.38 | – | –
AAAAAACAUGAGGAUCACCCAUGUGAGGAUAUCGGAAAAAAAAAAAAAAAAAAAAAAACGAGAAGGCACAAAAA | – | – | 60.8 | 71.7
